{"data": "Results gathered from unrelated publications", "note": "Protocols differ between the studies behind these lines."}
{"Structure (SMILES)": "COc1cc(OC)c2nccc(N3CCc4c(cc(Cn5ccnc5)cc4-c4cn(C)nc4C(F)(F)F)C3=O)c2c1", "host": "male CD-1 mouse", "matrix": "plasma", "route": "intravenous", "dose": "3 mg/kg", "Vd": "2 L/kg"}
{"Structure (SMILES)": "COc1ccc(C(O)COc2ccc(-c3csc(-c4ccc(OCC(O)c5ccc(OC)c(OC)c5)cc4)n3)cc2)cc1OC (centres unmarked)", "host": "C57BL/6 mouse", "matrix": "plasma", "route": "intravenous", "dose": "3 mg/kg", "Vd": "1.5 L/kg"}
{"Structure (SMILES)": "CN1CCN(CC2CCN(c3nccc4[nH]c(-c5cc(F)cc(F)c5)nc34)CC2)CC1", "host": "BALB/c mouse", "matrix": "blood", "route": "intravenous", "dose": "2 mg/kg", "Vd": "37 L/kg"}
{"Structure (SMILES)": "CCc1cc(C(=O)NC)c2nccc(N3CCc4c(cc(Cn5ccnc5)cc4-c4cn(C)nc4C(F)(F)F)C3=O)c2c1", "host": "male CD-1 mouse", "matrix": "plasma", "route": "intravenous", "dose": "3 mg/kg", "Vd": "0.4 L/kg"}
{"Structure (SMILES)": "CC(C)(C)c1ccc(O)c(CN(Cc2cc(C(C)(C)C)ccc2O)C2CCC(NC(N)=O)CC2)c1 (centres unmarked)", "host": "male C57BL/6 mouse", "matrix": "plasma", "route": "intraperitoneal", "dose": "5 mg/kg", "notes": "single dose", "Vd": "2.4 L"}
{"Structure (SMILES)": "COc1cc(C(=O)N2CCC(N3CCN(C)CC3)CC2)ccc1Nc1ncc2c(n1)N(C)c1ccccc1C(=O)N2C", "host": "mouse", "matrix": "plasma", "route": "intravenous", "dose": "1 mg/kg", "Vd": "1.71 L/kg"}
{"Structure (SMILES)": "Cc1ccc2cncc(N3CCc4c(cc(Cn5ccnc5)cc4-c4cn(C)nc4C(F)(F)F)C3=O)c2c1", "host": "male CD-1 mouse", "matrix": "plasma", "route": "intravenous", "dose": "3 mg/kg", "Vd": "0.8 L/kg"}
{"Structure (SMILES)": "COc1cc(C2Oc3cc([C@H]4Oc5cc(O)cc(O)c5C(=O)[C@@H]4O)ccc3OC2CO)ccc1O (some centres unmarked)", "host": "male CD-1 mouse", "matrix": "plasma", "route": "intravenous", "dose": "2 mg/kg", "Vd": "2.51 L/kg"}
{"Structure (SMILES)": "CNCCN(C)c1cc(C#N)cc(CCc2cc(C)cc(N)n2)c1", "host": "male BALB/c mouse", "matrix": "brain", "route": "intravenous", "dose": "2 mg/kg", "Vd": "44 L/kg"}
{"Structure (SMILES)": "COc1nc(-c2cc(C)c(N[C@@H](C)c3ccc(F)cc3)nn2)ccc1-n1cnc(C)c1", "host": "male CD-1 mouse", "matrix": "plasma", "route": "intravenous", "dose": "1 mg/kg", "notes": "single dose", "Vd": "1.02 L/kg"}
{"Structure (SMILES)": "CC[C@H](C)[C@@H]1NC(=O)[C@@](C)(NC(=O)[C@H](CCCNC(=N)N)NC(=O)[C@H](CC(C)C)NC(=O)[C@@H](NC(=O)[C@H](CCC(N)=O)NC(=O)[C@H](CC(C)C)NC(C)=O)[C@@H](C)O)CCCC=CCCC[C@@](C)(C(=O)N[C@@H](CC(C)C)C(=O)N[C@@H](Cc2ccc3ccccc3c2)C(N)=O)NC(=O)[C@H](CCCNC(=N)N)NC(=O)[C@H](CCC(N)=O)NC1=O", "host": "male BALB/c mouse", "matrix": "plasma", "route": "intravenous", "dose": "5 mg/kg", "Vd": "0.0692 L/kg"}
